From PubChem BioAssay
Yeast superoxide = lowers age-related superoxide in aged yeast cells. actives 0.18% (n = 330,000). superoxide response (% of plate mean), % at 10 µM. S. cerevisiae aged cells, superoxide DHE fluorescence; active compounds read low;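 active means superoxide response under a set limit, about three screen SD below normal, cut at about 65% in these data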;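 further: yeast aged for seven days with compound at 30 °C before DHE staining; 100% = average MFI of all compound-treated wells on the plate with controls excluded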
PolyA inhibitor = blocks polyadenylation in yeast reporter cells | S. cerevisiae SKY197-pL101 polyadenylation reporter, beta-gal luminescence; efflux-impaired pdr1/pdr3 knockout yeast; score 100 = 6 SD above DMSO | activity score, % at 12 µM | actives 0.02% (n = 300,000) | AID 1875;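 active means lowest replicate activity score at least 50, where 100 means six control SD above control mean; inconclusive means lowest score under 50 but half or more replicates reach 50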;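 further: yeast exposed to compound for 9 h at 30 °C; higher score means more reporter readthrough which indicates perturbed polyadenylation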
GSK3B inh = inhibitors of human GSK3beta kinase; GST-GSK3beta kinase, ADP-Glo luminescence, 60 min; active compounds read low; AID 2097; activity score (negative = inhibition), % at 10 µM; actives 0.038% (n = 300,000); P49841;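 active means more than half of replicate wells score below -50%, meaning over 50% inhibition versus plate controls; inconclusive means some replicates but at most half score below -50%; inactive means no replicate scores below -50%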;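 further: 0% = median DMSO wells and -100% = median GW8510 positive control wells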
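Test system: GST-tagged human GSK3beta kinase, cell-free; evaluation: activity score scaled between in-plate DMSO and GW8510 controls; measured by: ADP-Glo luminescence; incubation: 60 min reaction, RT; benchmarks: DMSO and 20 µM GW8510; reagent: peptide substrate plus 25 µM ATP (final); medium: Tris/MgCl2 kinase buffer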
STK33 inh = blocks human STK33 kinase activity; Q9BYT3; purified STK33, MBP phosphorylation, ADP-Glo luminescence; inhibition, % at 10 µM; actives 0.073% (n = 320,000); AID 2661;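 active means inhibition at or above 25%, using the most active replicate where run in duplicate; inactive means inhibition below 25%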
Target sequence (Q9BYT3 whole entry, looked up): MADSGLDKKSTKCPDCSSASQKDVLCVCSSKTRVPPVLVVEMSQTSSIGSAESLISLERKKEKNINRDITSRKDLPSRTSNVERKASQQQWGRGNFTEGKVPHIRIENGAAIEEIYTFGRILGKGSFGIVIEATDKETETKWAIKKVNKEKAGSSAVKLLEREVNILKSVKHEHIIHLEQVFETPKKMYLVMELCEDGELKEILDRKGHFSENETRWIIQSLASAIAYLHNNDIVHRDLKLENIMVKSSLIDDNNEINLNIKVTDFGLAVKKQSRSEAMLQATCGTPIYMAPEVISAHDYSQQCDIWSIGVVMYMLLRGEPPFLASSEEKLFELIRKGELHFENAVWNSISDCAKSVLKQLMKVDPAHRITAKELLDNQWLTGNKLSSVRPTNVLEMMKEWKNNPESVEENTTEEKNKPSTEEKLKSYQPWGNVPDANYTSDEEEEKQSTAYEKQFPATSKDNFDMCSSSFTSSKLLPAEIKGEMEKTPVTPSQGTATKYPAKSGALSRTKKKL
GSK3 alpha inh = human GSK-3 alpha kinase inhibition; inhibition, % at 10 µM; P49840; actives 0.1% (n = 320,000); ADP-Glo luminescence, 60 min;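 active means more than half of replicates show inhibition above 20%; inconclusive means some but at most half of replicates above 20% inhibition; inactive means no replicate shows inhibition above 20%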;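 further: GST-tagged GSK-3 alpha with peptide substrate and 25 µM ATP; 0% = DMSO neutral wells and 100% = GW8510 positive control wells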
AI-2 QS mod = modulates the Vibrio harveyi AI-2 quorum sensing system. actives 0.4% (n = 300,000). AID 2094. activity change, % at 7.5 µM. Vibrio harveyi JMH597 AI-2 luminescence/OD600 ratio, 9 h; active compounds read low; strain lacks LuxN and CqsS sensors; 0 = neutral-control median; in the data active means activity change below about -75%, passing the limit was not always enough; inconclusive means no clear call, values can overlap the other calls;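 further: luminescence divided by OD600 gain over 9 h not by final OD600 alone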
JMH597 growth rt = retest: inhibitors of Vibrio harveyi JMH597 growth | OD600 absorbance, 9 h; lacks LuxN and CqsS sensors | AID 2726 | shares compounds with AI-2 QS mod | actives 1% (n = 750) | growth inhibition, % at 7.5 µM;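 active means every replicate shows growth inhibition above 50%; inconclusive means at least half, but not all, replicates pass that cutoff; inactive means fewer than half of replicates pass it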
BB721 const-QS lum = retest counter-screen: luminescence loss in constitutive-on quorum sensing strain BB721. shares compounds with AI-2 QS mod. Vibrio harveyi BB721 luminescence, 9 h. inhibition, % at 7.5 µM. actives 95% (n = 750). AID 2727;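 active means inhibition above about 80% in every replicate, not just on average, limit read from the data; inconclusive means at least half of replicates past the limit, but not all; inactive means fewer than half of replicates past the limit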
BB721 growth rt = retest Vibrio harveyi BB721 growth inhibition; shares compounds with AI-2 QS mod; OD600 absorbance, 9 h; growth inhibition, % at 7.5 µM; actives 3% (n = 750); AID 2728;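 active means every replicate shows growth inhibition above 50%; inconclusive means at least half but not all replicates above 50% inhibition; inactive means under half of replicates above 50% inhibition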
AI-2 QS JMH597 = Vibrio harveyi AI-2 signaling luminescence modulation – JMH597 strain, confirmation. shares compounds with AI-2 QS mod. Vibrio harveyi JMH597 AI-2 quorum sensing luminescence, 9 h; luxN and CqsS knockout, AI-2 only. inhibition, % at 7.5 µM. actives 97% (n = 750). AID 2736;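 active means every replicate shows more than 75% inhibition of signal versus neutral control wells; inconclusive means half to three quarters of replicates exceed 75% inhibition; inactive means fewer than half of replicates exceed 75% inhibition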
* marks the source's active call; other numbers are inactive results; u = inconclusive; x = not tested or not shown. Only some compounds are listed: those with a hit (about 0.72% of all), similar ones and a draw of the others.

SMILES | Yeast superoxide | PolyA inhibitor | GSK3B inh | STK33 inh | GSK3 alpha inh | AI-2 QS mod | JMH597 growth rt | BB721 const-QS lum | BB721 growth rt | AI-2 QS JMH597
O=C(Nc1ccc(S(=O)(=O)N2CCCC2)cc1)C1CCCCC1 | 107.1 | -2.6 | 0.2 | -1.1 | -0.4 | -82.8* | 13.6 | 93.1* | 18.6 | 95.5*
NNc1nc(Nc2ccccc2)nc(Nc2ccccc2)n1 | 106.4 | -28.7 | 0.1 | 0.7 | -2.5 | 43.1 | x | x | x | x
O=C1NCCCC1C(=O)N/N=C/c1cccc(Cl)c1 (stereo not given) | 103.2 | 15.2 | 2.7 | -0.6 | 3.0 | -79.4* | -13.3 | 89.2* | 1.5 | 92.8*
Cc1ccc(Nc2nc(N)c([N+](=O)[O-])c(NCCO)n2)cc1C | 105.7 | 14.1 | -10.8 | 1.7 | 42.2 | 3.3 | x | x | x | x
CC(C)c1ccc(/C=N/NC(=O)C2CCCC2)cc1 | 103.0 | 15.4 | 4.8 | 0.6 | 1.4 | u | -1.5 | 91.4* | 3.9 | 92.4*
COCC1CCN(Cc2cn(-c3ccccc3F)nc2-c2cc(C)sc2C)CC1 | 101.8 | 6.3 | 0.7 | -2.3 | -2.5 | 14.3 | x | x | x | x
COc1ccc(NCc2cc(=O)oc3cc(NC(C)=O)ccc23)cc1 | 95.9 | 3.3 | -1.8 | 0.0 | -2.2 | -81.5* | 8.0 | 88.1* | 8.1 | 92.5*
Cc1occc1C(=O)NCCCc1ccccc1 | 95.3 | 13.0 | 2.3 | -1.1 | -1.1 | -78.3* | 18.8 | 87.3* | 11.4 | 90.7*
CCN(CC(=O)Nc1cccc(OC)c1)c1ncnc2sc(C)c(C)c12 | 98.3 | -0.2 | 0.6 | -0.8 | -2.9 | -12.4 | x | x | x | x
CC(C)(C)c1ccc(/C=N/NC(=O)C2CCCC2)cc1 | 123.8 | x | -0.5 | 1.8 | x | -83.2* | 31.5 | 96.2* | u | 97.1*
CC(C)CCOc1ccc(C2CC(=O)N(C)C2=O)cc1 (stereo not given) | 94.6 | 0.2 | 1.1 | -0.5 | -3.5 | -25.8 | x | x | x | x
Cc1ccc(SCc2nc(-c3cccnc3)no2)cc1 | 99.7 | 8.3 | 0.9 | 2.1 | -5.1 | u | 23.0 | 95.9* | 10.0 | 96.8*
O=C(N/N=C\c1ccc(-c2ccc([N+](=O)[O-])cc2)o1)c1ccc2c(c1)OCO2 | 88.9 | 7.4 | -0.9 | -0.1 | 0.1 | 23.6 | x | x | x | x
C(=C\c1nc(-c2cccnc2)no1)/c1ccccc1 | 100.3 | -8.0 | -0.7 | -2.9 | -1.4 | -94.8* | 28.8 | 98.5* | 20.9 | 99.0*
CNC(=O)COc1coc(CN2CCN(C(=O)c3ccco3)CC2)cc1=O | 80.8 | 22.5 | -1.9 | -1.2 | -2.3 | 14.1 | x | x | x | x
O=C(CSc1nnc(-c2ccc(O)cc2)o1)Nc1cccc(O)c1 | 111.7 | 3.6 | -7.3 | 6.0 | -1.3 | 24.5 | x | x | x | x
COc1ccc2c(CC(=O)N[C@@H](Cc3ccccc3)C(=O)O)cc(=O)oc2c1 | 117.9 | -0.3 | -0.2 | -6.2 | -2.7 | 17.0 | x | x | x | x
O=C(NCCCNC(=O)c1ccc(-c2cccc(Cl)c2)o1)c1cnccn1 | 93.8 | -8.2 | 1.5 | -0.6 | 1.1 | 18.1 | x | x | x | x
Cc1ccc(C2(c3ccccc3)NC(=O)N(CC(=O)NCc3ccccc3)C2=O)cc1C (stereo not given) | 89.0 | x | x | x | x | x | x | x | x | x
O=C(CN1C(=O)c2ccccc2C1=O)Nc1cccc(S(=O)(=O)Nc2ccccc2Cl)c1 | 109.7 | 2.2 | 3.2 | 1.0 | -5.3 | -82.7* | 35.3 | 90.4* | 40.9 | 92.5*
COc1ccc(Nc2ccccc2C(=O)O)cc1 | 107.7 | -5.1 | 6.0 | -1.0 | -3.1 | 70.9 | x | x | x | x
